Test results published in ChEMBL document CHEMBL1145492, “Comparison of the phosphorylation of 4'-ethynyl 2',3'-dihydro-3'-deoxythymidine with that of other anti-human immunodeficiency virus thymidine analogs” (Antimicrob Agents Chemother, 2007).

Assays:
[1] = target: T1, Thymidylate kinase (Homo sapiens) (UniProt P23919); assay: Ratio of Kcat to Km of human recombinant TMPK relative to D4TMP
T1 sequence (whole entry): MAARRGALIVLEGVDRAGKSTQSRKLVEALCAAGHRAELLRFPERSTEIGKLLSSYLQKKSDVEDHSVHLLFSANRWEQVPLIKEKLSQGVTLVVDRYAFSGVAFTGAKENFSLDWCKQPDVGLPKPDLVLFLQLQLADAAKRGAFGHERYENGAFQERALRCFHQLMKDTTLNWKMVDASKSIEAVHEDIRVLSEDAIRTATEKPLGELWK

CCRF-CEM [2] = assay: Activity of nucleoside diphosphate kinase from crude human CEM cell extract; type: cell-free
How it was run: (§1)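 CEM cell lysate (NP-40 lysis buffer, desalted on G-50) as enzyme source. Donors: 2 mM ATP for NDPK; 2 mM creatine phosphate for CK; 2 mM phosphoenolpyruvate for PK; for PGK, 1,3-bisphosphoglycerate made in situ by GAPDH. Activity in nmol/min/mg, normalized per unit (1 μmol ADP→ATP/min), then relative to D4TDP.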

CCRF-CEM [3] = assay: Activity of nucleoside diphosphate kinase from crude human CEM cell extract assessed as conversion of 1 umol of ADP to ATP per min; type: cell-free
How it was run: as §1

CCRF-CEM [4] = assay: Activity of nucleoside diphosphate kinase from crude human CEM cell extract assessed as phosphorylation efficiency relative to D4TDP; type: cell-free
How it was run: as §1

[5] = target: Nucleoside diphosphate kinase B (Homo sapiens) (UniProt P22392); assay: Activity of human recombinant nm23H2 assessed as conversion of 1 umol of ADP to ATP per min
How it was run: (§2)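 Recombinant human nm23-H1 and nm23-H2 (cloned from KB) and PGK (cloned from HepG2). Donor was 2 mM ATP for nm23; for PGK, 1,3-bisphosphoglycerate generated by GAPDH. Specific activity (nmol/min/mg) was normalized per unit (1 μmol ADP→ATP/min) and compared with D4TDP. Mean ± SD, n=3.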

[6] = target: Nucleoside diphosphate kinase B (Homo sapiens) (UniProt P22392); assay: Activity of human recombinant nm23H2 assessed as phosphorylation efficiency relative to 4-ethynyl D4TDP; conditions: in the assay text read “relative to D4TDP” for “relative to 4-ethynyl D4TDP”
How it was run: as §2

Homo sapiens [7] = species on record: Homo sapiens; assay: Activity of human recombinant 3-phosphoglycerate kinase
How it was run: as §2

Homo sapiens [8] = species on record: Homo sapiens; assay: Activity of human recombinant 3-phosphoglycerate kinase assessed as conversion of 1 umol of ADP to ATP per min
How it was run: as §2

Homo sapiens [9] = species on record: Homo sapiens; assay: Activity of human recombinant 3-phosphoglycerate kinase assessed as phosphorylation efficiency relative to 4-ethynyl D4TDP; conditions: in the assay text read “relative to D4TDP” for “relative to 4-ethynyl D4TDP”
How it was run: as §2

CCRF-CEM [10] = assay: Activity of 3-phosphoglycerate kinase from crude human CEM cell extract; type: cell-free
How it was run: as §1

CCRF-CEM [11] = assay: Activity of 3-phosphoglycerate kinase from crude human CEM cell extract assessed as conversion of 1 umol of ADP to ATP per min; type: cell-free
How it was run: as §1

CCRF-CEM [12] = assay: Activity of 3-phosphoglycerate kinase from crude human CEM cell extract assessed as phosphorylation efficiency relative to 4-ethynyl D4TDP; conditions: in the assay text read “relative to D4TDP” for “relative to 4-ethynyl D4TDP”
How it was run: as §1

[13] = target: Nucleoside diphosphate kinase A (Homo sapiens) (UniProt P15531); assay: Activity of human recombinant nm23H1
How it was run: as §2

[14] = target: Nucleoside diphosphate kinase A (Homo sapiens) (UniProt P15531); assay: Activity of human recombinant nm23H1 assessed as conversion of 1 umol of ADP to ATP per min
How it was run: as §2

[15] = target: Nucleoside diphosphate kinase A (Homo sapiens) (UniProt P15531); assay: Activity of human recombinant nm23H1 assessed as phosphorylation efficiency relative to 4-ethynyl D4TDP; conditions: in the assay text read “relative to D4TDP” for “relative to 4-ethynyl D4TDP”
How it was run: as §2

[16] = target: Nucleoside diphosphate kinase B (Homo sapiens) (UniProt P22392); assay: Activity of human recombinant nm23H2
How it was run: as §2

CCRF-CEM [17] = assay: Activity of 3-phosphoglycerate kinase from crude human CEM cell extract assessed as phosphorylation efficiency relative to D4TDP
CCRF-CEM [18] = assay: Activity of pyruvate kinase from crude human CEM cell extract assessed as conversion of 1 umol of ADP to ATP per min; type: cell-free
How it was run: as §1

CCRF-CEM [19] = assay: Activity of pyruvate kinase from crude human CEM cell extract; type: cell-free
How it was run: as §1

[20] = target: T1, Thymidylate kinase (Homo sapiens); assay: Activity of TMPK in human CEM cells assessed as level of triphosphate metabolites per 10^6 cells at 2 uM after 12 hrs; type: cell-based; conditions: CCRF-CEM
How it was run: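 CEM cells at 10^6/ml in RPMI/10% FBS were exposed to 2 μM radiolabeled nucleoside (75 mCi/mmol) for 12 h. Cells were washed in cold PBS with 20 μM dipyridamole and extracted with 15% TCA on ice for 15 min. Extracts were neutralized with trioctylamine/trichlorotrifluoroethane (45:55). MP, DP and TP were resolved by HPLC, and radioactivity was converted to pmol/10^6 cells. Two independent experiments.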

CCRF-CEM [21] = assay: Activity of creatine kinase from crude human CEM cell extract; type: cell-free
How it was run: as §1

[22] = target: T1, Thymidylate kinase (Homo sapiens); assay: Ratio of Kcat to Km of human recombinant TMPK relative to […]
How it was run: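 Substrate ranges were TMP 6.25–100 μM and analog MPs 6.25–250 μM. Reactions were stopped at various times with TCA and neutralized with trioctylamine/trichlorotrifluoroethane. Km and kcat came from Lineweaver-Burk plots. Relative efficiency is kcat/Km with D4TMP as 100%. Mean ± SD of three experiments.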

Sequence of Nucleoside diphosphate kinase B (Homo sapiens) (P22392 whole entry): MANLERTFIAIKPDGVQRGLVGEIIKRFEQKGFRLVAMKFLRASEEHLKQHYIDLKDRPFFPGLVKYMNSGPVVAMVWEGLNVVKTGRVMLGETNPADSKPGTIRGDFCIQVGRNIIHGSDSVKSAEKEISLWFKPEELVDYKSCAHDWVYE
Sequence of Nucleoside diphosphate kinase A (Homo sapiens) (P15531 whole entry): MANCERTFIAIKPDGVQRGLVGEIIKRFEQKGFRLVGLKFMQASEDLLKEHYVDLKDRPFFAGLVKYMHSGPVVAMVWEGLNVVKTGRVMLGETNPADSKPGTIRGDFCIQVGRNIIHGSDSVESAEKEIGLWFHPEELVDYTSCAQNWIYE

Compound | Activity (CCRF-CEM [2]) [nmol/min/mg] | Activity (CCRF-CEM [3]) [nmol] | Activity [5] [nmol] | Activity (Homo sapiens [7]) [nmol/min/mg] | Activity (Homo sapiens [8]) [nmol] | Activity (CCRF-CEM [10]) [nmol/min/mg] | Activity (CCRF-CEM [11]) [nmol] | Activity [13] [nmol/min/mg] | Activity [14] [nmol] | Activity [16] [nmol/min/mg] | further results
Cc1cn([C@H]2C[C@H](N=[N+]=[N-])[C@@H](COP(=O)(O)O)O2)c(=O)[nH]c1=O |  |  |  |  |  |  |  |  |  |  | Activity [1]: 59%
Cc1cn([C@H]2C[C@H](O)[C@@H](COP(=O)(O)O)O2)c(=O)[nH]c1=O |  |  |  |  |  |  |  |  |  |  | Activity [1]: 5600%
Cc1cn([C@@H]2C[C@H](N=[N+]=[N-])[C@@H](COP(=O)(O)OP(=O)(O)O)O2)c(=O)[nH]c1=O | 0.018 | 0.007 | 0.1 | 14 | 0.005 | 0.26 | 0.025 | 107 | 0.08 | 131 | Activity (CCRF-CEM [4]): 1.7%; Activity [6]: 7.6%; Activity (Homo sapiens [9]): 135%; Activity (CCRF-CEM [12]): 6.2%; Activity [15]: 7.2%
Cc1cn([C@H]2C[C@H](O)[C@@H](COP(=O)(O)OP(=O)(O)O)O2)c(=O)[nH]c1=O | 2700 | 1100 | 1000 | 137 | 0.049 | 21 | 2 | 1.3e+06 | 1000 | 1.4e+06 | Activity (CCRF-CEM [4]): 260000%; Activity [6]: 83000%; Activity (Homo sapiens [9]): 1300%; Activity [15]: 89000%; Activity (CCRF-CEM [17]): 490%
Cc1cn([C@H]2C=C[C@@H](COP(=O)(O)OP(=O)(O)O)O2)c(=O)[nH]c1=O | 1.1 | 0.42 | 1.2 | 10 | 0.0037 | 4.2 | 0.4 | 1500 | 1.2 | 1700 | Activity (CCRF-CEM [18]): 99 nmol; Activity (CCRF-CEM [19]): 0.35 nmol/min/mg
Cc1cn([C@H]2C[C@H](N=[N+]=[N-])[C@@H](CO)O2)c(=O)[nH]c1=O |  |  |  |  |  |  |  |  |  |  | Activity [20]: 0.27 pmol
Nc1ncnc2c1ncn2[C@@H]1O[C@H](COP(=O)(O)OP(=O)(O)O)[C@@H](O)[C@H]1O | 2500 |  |  |  |  | 10600 |  |  |  |  | Activity (CCRF-CEM [21]): 2.5 nmol/min/mg; Activity (CCRF-CEM [19]): 3.6 nmol/min/mg
C#C[C@@]1(COP(=O)(O)O)C=C[C@H](n2cc(C)c(=O)[nH]c2=O)O1 |  |  |  |  |  |  |  |  |  |  | Activity [22]: 8.8%
